From PubChem BioAssay
Calls of active or inactive are those of the source.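 How the source made its calls, unless noted: active means viability at or under a set limit in both replicates, limit being median viability minus 3 SD (cut at about 48% in these data, passing the limit was not always enough); inconclusive means at or under the limit in just one replicate; inactive means at or above the limit in both replicates.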

Columns and labels:
[1] = reducers of endogenous Her2 protein level, primary screen, SKBR3 breast tumor cells, AlphaScreen, ATP viability (AID 461;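 active means Her2 level under about 52% in both replicate screens, with viability over 70% of control, limit read from the data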;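 on Her2 level: lower value means less Her2 protein in the cells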;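 on viability: percent of carrier control wells set as 100% viability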); settings: 18-24 h, measured here: SKBR3 viability, ATP luminescence, at 10 µM
[2] = molecular target: Receptor tyrosine-protein kinase erbB-2 (Homo sapiens) (UniProt P04626); test: as above; settings: 18-24 h, at 10 µM, stronger effect = lower value
[3] = SK-BR-3 cell growth inhibitors, pilot screen, 24 h, human (AID 572;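 active means viability at or below 10% of carrier control in both of two separate runs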;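 further: compound exposure lasted between 18 and 24 h rather than exactly 24 h; 100% = carrier-treated control wells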); settings: SK-BR-3 viability, CellTiter-Glo luminescence, at 10 µM, stronger effect = lower value
[4] = HUVEC growth inhibition – cell-based, human, primary screen (AID 575;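 active means viability at or below 30% in both replicate assays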;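 further: 100% = median of untreated cell wells with 0.1% DMSO on each plate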); settings: HUVEC proliferation, CellTiter-Glo luminescence, 72 h; at 10 µM; stronger effect = lower value
Outline: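 Test system – primary HUVEC, no more than 12 passages · Dosing – one dose, 10 µM final, 0.1% DMSO · Times – 72 h treatment at 37 °C · Measured by – ATP-based CellTiter-Glo luminescent read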

[5] = growth inhibitors of H69AR lung tumor, primary screen, human, duplicate replicates (AID 580); settings: H69AR lung tumor cells viability, ATP luminescence, 72 h; at 10 µM; stronger effect = lower value;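 further: 100% = mean luminescence of untreated wells and 0% = no signal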
[6] = reversal of MRP1-mediated doxorubicin resistance, pilot screen, H69AR cells, doxorubicin co-treatment (AID 601;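 active means viability loss from added drug above about 55%, and viability with drug at most 40%, in both replicates, limit read from the data, passing the limit was not always enough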); settings: CellTiter-Glo, 72 h, at 10 µM; for differential viability (reversal): stronger effect = higher value
[7] = 384-well plate pilot, post-Golgi transport modulator project, inhibition of yeast transport mutant growth (AID 636; in the data active means inhibition above about 31%); settings: absorbance 615 nm, about 18 h, stronger effect = higher value
[8] = growth suppression of yeast trafficking mutant, preliminary HTS, modulators of trafficking downstream of Golgi apparatus project, 1536-format plate, OD 615 nm (AID 637; in the data active means inhibition above about 30%); settings: yeast transport mutant growth, absorbance 615 nm, 18 h; stronger effect = higher value
[9] = H69AR cells + 2 uM doxorubicin, measured here: viability with 2 uM doxorubicin, stronger effect = lower value
[10] = H69AR cells, compound alone cytotoxicity

Sequence of Receptor tyrosine-protein kinase erbB-2 (Homo sapiens) (P04626 whole entry, looked up): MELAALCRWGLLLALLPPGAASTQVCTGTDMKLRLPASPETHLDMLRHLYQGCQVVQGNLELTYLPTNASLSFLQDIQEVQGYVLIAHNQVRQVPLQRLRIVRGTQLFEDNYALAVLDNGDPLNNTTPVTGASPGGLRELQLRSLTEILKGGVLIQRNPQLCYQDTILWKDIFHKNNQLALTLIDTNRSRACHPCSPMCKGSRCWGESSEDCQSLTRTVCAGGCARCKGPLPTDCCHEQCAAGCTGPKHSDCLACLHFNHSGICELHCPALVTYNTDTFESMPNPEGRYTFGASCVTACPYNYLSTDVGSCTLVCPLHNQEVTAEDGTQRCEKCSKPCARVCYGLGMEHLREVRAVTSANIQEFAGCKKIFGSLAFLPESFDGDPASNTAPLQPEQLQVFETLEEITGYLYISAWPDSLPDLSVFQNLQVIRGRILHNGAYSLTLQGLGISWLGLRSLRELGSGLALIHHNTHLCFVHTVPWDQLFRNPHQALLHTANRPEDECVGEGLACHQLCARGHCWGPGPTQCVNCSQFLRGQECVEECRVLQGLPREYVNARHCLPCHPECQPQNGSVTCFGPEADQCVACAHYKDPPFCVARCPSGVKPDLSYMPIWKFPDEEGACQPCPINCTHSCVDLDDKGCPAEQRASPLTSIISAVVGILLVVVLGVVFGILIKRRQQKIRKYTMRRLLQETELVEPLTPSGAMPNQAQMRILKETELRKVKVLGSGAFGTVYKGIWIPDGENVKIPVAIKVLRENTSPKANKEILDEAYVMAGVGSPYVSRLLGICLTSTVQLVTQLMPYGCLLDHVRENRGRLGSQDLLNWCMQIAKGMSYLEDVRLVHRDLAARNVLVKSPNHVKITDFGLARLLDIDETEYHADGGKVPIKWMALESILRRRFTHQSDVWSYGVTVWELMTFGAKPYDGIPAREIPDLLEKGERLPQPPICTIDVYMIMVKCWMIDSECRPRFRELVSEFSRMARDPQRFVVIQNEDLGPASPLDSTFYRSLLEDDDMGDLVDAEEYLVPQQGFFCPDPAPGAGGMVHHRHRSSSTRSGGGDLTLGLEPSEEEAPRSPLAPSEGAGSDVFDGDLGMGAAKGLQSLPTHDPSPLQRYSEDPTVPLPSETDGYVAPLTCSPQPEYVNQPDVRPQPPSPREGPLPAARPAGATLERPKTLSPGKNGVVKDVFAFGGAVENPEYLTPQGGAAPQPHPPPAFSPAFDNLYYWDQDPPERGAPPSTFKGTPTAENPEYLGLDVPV

| Compound | viability [1] | Her2 level [2] | viability [3] | viability [4] | viability [5] | differential viability (reversal) ([6]; H69AR cells + 2 uM doxorubicin) | viability [6, 9] | viability [6, 10] | inhibition [7] | inhibition [8] |
| --- | --- | --- | --- | --- | --- | --- | --- | --- | --- | --- |
| Cc1cccc2sc(NC(=O)Cn3cccc3)nc12 | 87% | 93.5% (inactive) | 87% (inactive) | 107% (inactive) | 89.6% (inactive) | -8.27% (inactive) | 97.8% | 89.6% | -1.67% (inactive) | -1.83% (inactive) |
| CCOc1ccccc1N(CC(=O)NC1CCCC1)C(=O)CCCC(=O)Nc1ccccn1 | 91% | 93.5% (inactive) | 91% (inactive) | 106% (inactive) | 112% (inactive) | 15.3% (inactive) | 96.3% | 112% | -2.16% (inactive) | 6.03% (inactive) |
| Cc1cccc2c1N(CC(=O)OC(C)C)C(=O)C2=O | 76.5% | 103% (inactive) | 76.5% (inactive) | 95% (inactive) | 75.2% (inactive) | -3.31% (inactive) | 78.5% | 75.2% | 1.67% (inactive) | 6.67% (inactive) |
| Cc1ccccc1C1CC(c2ccccc2)Nc2ncnn21 (stereo not given) | 90% | 87.5% (inactive) | 90% (inactive) | 94.8% (inactive) | 64.2% (inactive) | -31.1% (inactive) | 95.3% | 64.2% | 1.47% (inactive) | -6.39% (inactive) |
| CCc1ccccc1NC(=O)C(C#N)Cc1cccnc1 (stereo not given) | 90% | 88.5% (inactive) | 90% (inactive) | 97.4% (inactive) | 94.6% (inactive) | -1.77% (inactive) | 96.3% | 94.6% | -2.57% (inactive) | -0.49% (inactive) |
| CCOC(=O)N1CCN(S(=O)(=O)c2ccc(F)c(C(=O)Nc3cc(C)cc(C)c3)c2)CC1 | 76% | 112% (inactive) | 76% (inactive) | 78.6% (inactive) | 83.3% (inactive) | 1.41% (inactive) | 81.9% | 83.3% | -2.11% (inactive) | -11.8% (inactive) |
| CCN(CCNC(=O)C1CCN(S(=O)(=O)CC)CC1)c1ccccc1 | 124% | 92.5% (inactive) | 124% (inactive) | 112% (inactive) | 95.7% (inactive) | 6.31% (inactive) | 89.4% | 95.7% | -7.84% (inactive) | -8.33% (inactive) |
| Cc1[nH]c(=O)[nH]c(=O)c1S(=O)(=O)N(C)Cc1ccccc1 | 108% | 106% (inactive) | 108% (inactive) | 96.2% (inactive) | 105% (inactive) | 12.3% (inactive) | 92.5% | 105% | -0.66% (inactive) | -4.6% (inactive) |
| CCSCCNC(=O)c1cc(-n2cnnc2)ccc1Cl | 138% | 106% (inactive) | 138% (inactive) | 108% (inactive) | 86.3% (inactive) | 0.415% (inactive) | 85.9% | 86.3% | -3.47% (inactive) | -1.48% (inactive) |
| O=C1CC2CS(=O)(=O)CC2N1c1ccc(Oc2ccccc2)cc1 (stereo not given) | 99% | 87% (inactive) | 99% (inactive) | 78.6% (inactive) | 95.6% (inactive) | -2.44% (inactive) | 98% | 95.6% | -5.47% (inactive) | 3.11% (inactive) |
| Clc1ccc(Cc2nn3c(-c4ccncc4)nnc3s2)cc1 | 99.5% | 107% (inactive) | 99.5% (inactive) | 101% (inactive) | 96.9% (inactive) | -0.11% (inactive) | 97% | 96.9% | -1.05% (inactive) | 15.4% (inactive) |
| CN(C)c1nc(N)nc(-c2nc3ccccc3s2)n1 | 73% | 89% (inactive) | 73% (inactive) | 85.1% (inactive) | 91.7% (inactive) | 6.39% (inactive) | 85.3% | 91.7% | -6.62% (inactive) | -1.64% (inactive) |
| CCOC(=O)C1=C(C)Nc2ncnn2C1c1ccccc1F (stereo not given) | 94% | 110% (inactive) | 94% (inactive) | 116% (inactive) | 95.6% (inactive) | -5% (inactive) | 101% | 95.6% | -0.92% (inactive) | -1.29% (inactive) |
| O=C(NCCCCNC(=O)c1c(F)c(F)c(F)c(F)c1F)c1c(F)c(F)c(F)c(F)c1F | 98.5% | 76.5% (inactive) | 98.5% (inactive) | 97.2% (inactive) | 89.4% (inactive) | 10.4% (inactive) | 78.9% | 89.4% | -6.27% (inactive) | -3.17% (inactive) |
| COc1ccccc1-n1cnc(N)c1C(C)=O | 110% | 103% (inactive) | 110% (inactive) | 105% (inactive) | 103% (inactive) | -0.75% (inactive) | 104% | 103% | -4.21% (inactive) | 7.7% (inactive) |
| NC(=O)CSc1nnc(-c2cnccn2)n1-c1ccccc1 | 114% | 97% (inactive) | 114% (inactive) | 103% (inactive) | 89.8% (inactive) | 7.27% (inactive) | 82.5% | 89.8% | -5.07% (inactive) | 1.13% (inactive) |

| Compound | viability [1] | Her2 level [2] | viability [3] | viability [4] | viability [5] | differential viability (reversal) ([6]; H69AR cells + 2 uM doxorubicin) | viability [6, 9] | viability [6, 10] | inhibition [7] | inhibition [8] |
| --- | --- | --- | --- | --- | --- | --- | --- | --- | --- | --- |
| COc1cc(SC)ccc1C(=O)Nc1ccon1 | 98.5% | 104% (inactive) | 98.5% (inactive) | 93% (inactive) | 101% (inactive) | 6.34% (inactive) | 94.5% | 101% | 0.27% (inactive) | 18.6% (inactive) |
| CCOc1cc(C2C(C(=O)OC(C)C)=C(C)N=C3SCCC(=O)N32)ccc1OC(C)=O (stereo not given) | 93% | 78.5% (inactive) | 93% (inactive) | 96.5% (inactive) | 93.3% (inactive) | 3.33% (inactive) | 89.9% | 93.3% | -2.89% (inactive) | 2.18% (inactive) |
| CC(=O)CCc1c(C)[nH]c2ccccc2c1=O | 88.5% | 118% (inactive) | 88.5% (inactive) | 99.1% (inactive) | 93.2% (inactive) | 0.225% (inactive) | 93% | 93.2% | 5.84% (inactive) | 13.1% (inactive) |
| CCN(c1cccc(C(F)(F)F)c1)S(=O)(=O)c1ccc2c(c1)CCN2C(=O)C1CC1 | 99% | 120% (inactive) | 99% (inactive) | 65.8% (inactive) | 82.5% (inactive) | -0.405% (inactive) | 82.9% | 82.5% | -3.42% (inactive) | -1% (inactive) |
| N#Cc1nc(-c2ccco2)oc1NCc1ccco1 | 94% | 89% (inactive) | 94% (inactive) | 89.3% (inactive) | 100% (inactive) | 8.27% (inactive) | 92% | 100% | -4.13% (inactive) | -8.25% (inactive) |
| O=C(O)c1[nH]c2ccc(Cl)cc2c1CC(=O)N1CCN(C(=O)c2ccco2)CC1 | 83.5% | 112% (inactive) | 83.5% (inactive) | 108% (inactive) | 95.8% (inactive) | 5.25% (inactive) | 90.5% | 95.8% | -4.34% (inactive) | -9.83% (inactive) |
| CCOc1ccc(NCc2nnc(SCC(=O)Nc3cc(C)on3)n2-c2ccccc2OC)cc1 | 106% | 79% (inactive) | 106% (inactive) | 41.7% (inactive) | 13.1% (active) | -19% (inactive) | 32.1% | 13.1% | -4.8% (inactive) | 2.86% (inactive) |
| C=CCOc1ccc(/C=N/n2cncn2)cc1OC | 85% | 112% (inactive) | 85% (inactive) | 103% (inactive) | 94.6% (inactive) | 8.46% (inactive) | 86.2% | 94.6% | 9.86% (inactive) | 16.8% (inactive) |
| COc1ccccc1OCC(=O)N1CCNC1=O | 90% | 96.5% (inactive) | 90% (inactive) | 84% (inactive) | 102% (inactive) | 12.2% (inactive) | 90% | 102% | -1.73% (inactive) | -0.98% (inactive) |
| Cn1c(=O)c2c(nc(SCC(=O)NCc3ccco3)n2C)n(C)c1=O | 116% | 98.5% (inactive) | 116% (inactive) | 87.1% (inactive) | 93.5% (inactive) | -0.15% (inactive) | 93.6% | 93.5% | -0.78% (inactive) | -4.76% (inactive) |
| CCOC(=O)C(CC)Sc1nc2c(c(=O)[nH]c(=O)n2C)n1C/C=C(/C)Cl (stereo not given) | 97.5% | 83% (inactive) | 97.5% (inactive) | 89.9% (inactive) | 84.9% (inactive) | 20.7% (inactive) | 64.2% | 84.9% | -6.27% (inactive) | 3.93% (inactive) |
| CCOc1ccc(OCC)c(NC(=O)CN2CCN(C(=O)c3ccco3)CC2)c1 | 75% | 103% (inactive) | 75% (inactive) | 82.4% (inactive) | 68.8% (inactive) | 38.1% (inactive) | 30.6% | 68.8% | 4.81% (inactive) | -7.3% (inactive) |
| COc1ccc(NC(=O)c2cc(C)on2)cc1OC | 110% | 93% (inactive) | 110% (inactive) | 104% (inactive) | 96.7% (inactive) | 8.07% (inactive) | 88.6% | 96.7% | -5.87% (inactive) | 3.28% (inactive) |
| O=C(Nc1cc(Cl)ccc1Cl)c1noc2c1CCCC2 | 87.5% | 90.5% (inactive) | 87.5% (inactive) | 63.5% (inactive) | 83.5% (inactive) | -3.4% (inactive) | 86.9% | 83.5% | -0.51% (inactive) | -5.5% (inactive) |
| O=c1oc2ccccc2n1CCn1c2ccccc2c2nc3ccccc3nc21 | 85% | 96% (inactive) | 85% (inactive) | 53.2% (inactive) | 34.2% (active) | -3.67% (inactive) | 37.8% | 34.2% | -1.05% (inactive) | -3.71% (inactive) |
